Active and inactive are the calls of the source. The calls are words filed in the database; no cut-off is given here.
How the values were obtained:
[1] = target: T1, Farnesyl pyrophosphate synthase (Homo sapiens, UniProt P14324); assay: Inhibition of human recombinant FDPS expressed in BL21 gold bacteria
T1 sequence (P14324 whole entry): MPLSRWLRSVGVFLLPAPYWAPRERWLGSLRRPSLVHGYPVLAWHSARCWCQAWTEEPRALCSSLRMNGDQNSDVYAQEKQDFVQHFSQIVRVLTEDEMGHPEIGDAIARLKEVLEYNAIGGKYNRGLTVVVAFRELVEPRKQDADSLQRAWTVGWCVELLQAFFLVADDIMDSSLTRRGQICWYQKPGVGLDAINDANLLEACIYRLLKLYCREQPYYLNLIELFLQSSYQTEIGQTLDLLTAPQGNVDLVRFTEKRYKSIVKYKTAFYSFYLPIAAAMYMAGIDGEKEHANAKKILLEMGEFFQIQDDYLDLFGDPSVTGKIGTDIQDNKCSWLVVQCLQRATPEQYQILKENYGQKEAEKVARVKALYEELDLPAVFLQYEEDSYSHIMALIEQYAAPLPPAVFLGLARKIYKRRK
Method in brief: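 GST-tagged recombinant human enzyme expressed in BL21 gold bacteria (IPTG induction), purified by affinity chromatography or glutathione agarose. Reaction: 20 µM GPP, 40 µM 14C IPP in 50 mM Tris pH 7.7, 10 mM NaF, 2 mM MgCl2, 1 mg/mL BSA. 10-min preincubation with inhibitor, substrates then added; 1 h at 37 °C. Products extracted with saturated butanol; 14C incorporation by scintillation counting; n = 3.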

[2] = test system: K562; assay: Inhibition of Rap1a protein modification in human K562 cells by Western blot relative to lovastatin; type: functional
Method in brief: (§1)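 K562 cells in suspension culture (5 × 10^6 cells/5 ml, fresh medium) exposed 24 h to 1, 2.5, 5, 10, 25 or 50 µM compound. Protein quantified by BCA, resolved on 12% SDS gel, transferred to PVDF, probed for Rap1a with primary then secondary antibody (45 min each), ECL detection.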

[3] = test system: K562; assay: Growth inhibition of human K562 cells after 24 hrs; type: functional; details: K562, 24 h
Method in brief: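 K562 leukaemia cells (ATCC, grown per ATCC protocol), asynchronous suspension cultures at 5 × 10^6 cells/5 ml in fresh medium, exposed to compound for 24 h. Growth followed by 3H-thymidine incorporation. GI50 taken from quadruplicate dose–response curves.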

[4] = target: T2, Farnesyl pyrophosphate synthase (Homo sapiens) (UniProt P14324); assay: Inhibition of human recombinant FDPS expressed in BL21 gold bacteria at 100 uM relative to control; parameters: scale not given: the % may be the effect or the level left
T2 sequence (whole entry): T1 sequence (P14324 whole entry)
Method in brief: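 GST-tagged recombinant human FDPS expressed in BL21 gold E. coli (IPTG induction), glutathione-affinity purified. Reaction: 20 µM GPP, 40 µM [14C]IPP in 50 mM Tris pH 7.7, 10 mM NaF, 2 mM MgCl2, 1 mg/mL BSA. 10-min enzyme–inhibitor preincubation, substrates added, 1 h at 37 °C. Butanol-extracted product counted by scintillation; n = 3.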

[5] = target: T3, Geranylgeranyl pyrophosphate synthase (Homo sapiens) (UniProt O95749); assay: Inhibition of human recombinant GGDPS expressed in BL21 gold bacteria at 100 uM relative to control; parameters: scale not given: the % may be the effect or the level left
T3 sequence (whole entry): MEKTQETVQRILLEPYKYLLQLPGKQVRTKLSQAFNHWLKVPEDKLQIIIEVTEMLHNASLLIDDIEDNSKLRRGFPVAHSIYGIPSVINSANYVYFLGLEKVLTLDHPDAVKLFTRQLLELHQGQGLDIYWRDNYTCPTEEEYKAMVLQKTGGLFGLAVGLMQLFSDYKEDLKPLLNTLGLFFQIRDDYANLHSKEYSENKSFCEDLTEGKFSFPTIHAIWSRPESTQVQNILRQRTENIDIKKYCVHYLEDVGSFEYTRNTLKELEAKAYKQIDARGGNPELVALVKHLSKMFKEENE
Method in brief: (§2)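 GST-tagged recombinant human GGDPS expressed in BL21 gold E. coli (IPTG induction), glutathione-affinity purified. Reaction: 20 µM FPP, 40 µM [14C]IPP in 50 mM imidazole pH 7.5, 0.5 mM MgCl2, 0.5 mM ZnCl2. 10-min inhibitor preincubation, substrates added together, 1 h at 37 °C. [14C]GGPP extracted into butanol and counted by scintillation; activity as % of control, n = 3.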

[6] = test system: K562; assay: Inhibition of Rap1a protein modification in human K562 cells at 50 uM by Western blot; type: functional, cell-based
Method in brief: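 K562 leukemia suspension cultures (5 × 10^6 cells/5 ml, fresh medium) incubated 24 h with compound, tested over 1, 2.5, 5, 10, 25 and 50 µM. Protein quantified by BCA; lysates run on 12% gel, transferred to PVDF, probed sequentially with primary and secondary antibodies (45 min each) for Rap1a, detected by ECL chemiluminescence.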

[7] = target: T3, Geranylgeranyl pyrophosphate synthase (Homo sapiens); assay: Inhibition of human recombinant GGDPS expressed in BL21 gold bacteria at 10 uM relative to control; parameters: scale not given: the % may be the effect or the level left; method in brief: as §2
[8] = test system: K562; assay: Inhibition of Rap1a protein geranylgernaylation modification in human K562 cells upto 10 uM by Western blot; type: functional, cell-based; method in brief: as §1

In the case of CC(C)=CCC/C(C)=C/CC(P(=O)(O)O)P(=O)(O)O, the IC50 [1] is reported as 20 µM, the Activity [2] is reported as greater than 50 µM and the GI50 [3] is reported as greater than 100 µM. For the same molecule, the Activity [4] was 11%, the Activity [5] was 51% and the Activity [6] was “inactive”.

CC(C)=CCC/C(C)=C\CC/C(C)=C\CC(P(=O)(O)O)P(=O)(O)O was tested, and the Activity [2] was greater than 50 µM.

In the case of CC(C)=CCC/C(C)=C\CC/C(C)=C/CC(P(=O)(OCOC(=O)C(C)(C)C)OCOC(=O)C(C)(C)C)P(=O)(OCOC(=O)C(C)(C)C)OCOC(=O)C(C)(C)C, the Activity [2] is reported as 10 µM and the GI50 [3] is reported as 2.7 µM.

Molecule CC(C)=CCC/C(C)=C\CC(C/C=C(\C)CCC=C(C)C)(P(=O)(OCOC(=O)C(C)(C)C)OCOC(=O)C(C)(C)C)P(=O)(OCOC(=O)C(C)(C)C)OCOC(=O)C(C)(C)C has an Activity [2] of 25 µM and a GI50 [3] greater than 100 µM.

With CC(C)=CCC(CC=C(C)C)(P(=O)(O)O)P(=O)(O)O the Activity [2] was greater than 50 µM, the GI50 [3] was greater than 100 µM and the Activity [6] was “inactive”.

With CC(C)=CCC/C(C)=C\CC(C/C=C(/C)CCC=C(C)C)(P(=O)(OCOC(=O)C(C)(C)C)OCOC(=O)C(C)(C)C)P(=O)(OCOC(=O)C(C)(C)C)OCOC(=O)C(C)(C)C the Activity [2] was 10 µM and the GI50 [3] was greater than 100 µM.

With CC(C)=CCC/C(C)=C/CC(C/C=C(\C)CCC=C(C)C)(P(=O)(O)O)P(=O)(O)O [DIGERANYL BISPHOSPHONATE] the Activity [2] was 25 µM and the GI50 [3] was greater than 100 µM.

CC(C)=CCC/C(C)=C/CC(C/C=C(\C)CCC=C(C)C)(P(=O)(OCOC(=O)C(C)(C)C)OCOC(=O)C(C)(C)C)P(=O)(OCOC(=O)C(C)(C)C)OCOC(=O)C(C)(C)C gave an Activity [7] of 96%, an Activity [2] of 10 µM and a GI50 [3] of 58 µM.

In the case of CC(C)=CCC/C(C)=C/CC/C(C)=C/CC(P(=O)(OCOC(=O)C(C)(C)C)OCOC(=O)C(C)(C)C)P(=O)(OCOC(=O)C(C)(C)C)OCOC(=O)C(C)(C)C, the Activity [7] is reported as 96%, the Activity [2] is reported as 10 µM and the GI50 [3] is reported as 7.9 µM.

In the case of CC(C)=CCC(CC=C(C)C)(P(=O)(OCOC(=O)C(C)(C)C)OCOC(=O)C(C)(C)C)P(=O)(OCOC(=O)C(C)(C)C)OCOC(=O)C(C)(C)C, the Activity [2] is reported as 5 µM, the GI50 [3] is reported as 7.7 µM and the Activity [8] is reported as “Active”.

CC(C)=CCC/C(C)=C\CC/C(C)=C/CC(P(=O)(O)O)P(=O)(O)O showed an Activity [2] of 50 µM.

CC(C)=CCC/C(C)=C\CC(CC=C(C)C)(P(=O)(OCOC(=O)C(C)(C)C)OCOC(=O)C(C)(C)C)P(=O)(OCOC(=O)C(C)(C)C)OCOC(=O)C(C)(C)C was tested, and the Activity [2] was 5 µM, the GI50 [3] was 21 µM and the Activity [8] was “Active”. The Activity [6] was “inactive”.

Work on CC(C)=CCC/C(C)=C\CC/C(C)=C\CC(P(=O)(OCOC(=O)C(C)(C)C)OCOC(=O)C(C)(C)C)P(=O)(OCOC(=O)C(C)(C)C)OCOC(=O)C(C)(C)C yielded an Activity [2] greater than 50 µM and a GI50 [3] of 2.9 µM.

CC(C)=CCC/C(C)=C/CC/C(C)=C\CC(P(=O)(O)O)P(=O)(O)O showed an Activity [2] greater than 50 µM.

In the case of CC(C)=CCC/C(C)=C\CC(C/C=C(/C)CCC=C(C)C)(P(=O)(O)O)P(=O)(O)O, the Activity [2] is reported as 25 µM and the GI50 [3] is reported as greater than 100 µM.

For CC(C)=CCC/C(C)=C\CC(CC=C(C)C)(P(=O)(O)O)P(=O)(O)O, the IC50 [1] was greater than 100 µM, the Activity [2] was 50 µM and the GI50 [3] was greater than 100 µM. The Activity [6] was “inactive”.

CC(C)=CCC/C(C)=C/CC(CC=C(C)C)(P(=O)(OCOC(=O)C(C)(C)C)OCOC(=O)C(C)(C)C)P(=O)(OCOC(=O)C(C)(C)C)OCOC(=O)C(C)(C)C gave an Activity [7] of 101%, an Activity [2] of 1 µM and a GI50 [3] of 5.2 µM. The Activity [6] was “inactive”.

In the case of CC(C)=CCC/C(C)=C/CC(CC=C(C)C)(P(=O)(O)O)P(=O)(O)O, the Activity [7] is reported as 38%, the Activity [2] is reported as 25 µM and the GI50 [3] is reported as greater than 100 µM.

Molecule CC(C)=CCC/C(C)=C/CC/C(C)=C/CC(P(=O)(O)O)P(=O)(O)O has an Activity [7] of 42%, an Activity [2] of 10 µM and a GI50 [3] of 90 µM.

With CC(C)=CCC/C(C)=C/CC(P(=O)(OCOC(=O)C(C)(C)C)OCOC(=O)C(C)(C)C)P(=O)(OCOC(=O)C(C)(C)C)OCOC(=O)C(C)(C)C the Activity [2] was 10 µM, the GI50 [3] was 8.1 µM and the Activity [4] was 99%. The Activity [5] was 100% and the Activity [6] was “inactive”.

CC(C)=CCC/C(C)=C\CC(P(=O)(OCOC(=O)C(C)(C)C)OCOC(=O)C(C)(C)C)P(=O)(OCOC(=O)C(C)(C)C)OCOC(=O)C(C)(C)C was tested, and the Activity [2] was greater than 50 µM, the GI50 [3] was 7 µM and the Activity [6] was “inactive”.

Work on CC(C)=CCC/C(C)=C\CC(C/C=C(\C)CCC=C(C)C)(P(=O)(O)O)P(=O)(O)O yielded an Activity [2] of 25 µM and a GI50 [3] greater than 100 µM.

CC(C)=CCC/C(C)=C/CC/C(C)=C\CC(P(=O)(OCOC(=O)C(C)(C)C)OCOC(=O)C(C)(C)C)P(=O)(OCOC(=O)C(C)(C)C)OCOC(=O)C(C)(C)C gave an Activity [2] greater than 50 µM and a GI50 [3] of 2 µM.

With CC(C)=CCC/C(C)=C\CC(P(=O)(O)O)P(=O)(O)O the Activity [2] was greater than 50 µM, the GI50 [3] was greater than 100 µM and the Activity [6] was “inactive”.

Source: ChEMBL document CHEMBL1142438, “Pivaloyloxymethyl-modified isoprenoid bisphosphonates display enhanced inhibition of cellular geranylgeranylation” (Bioorg Med Chem, 2008)
